Measured values from ChEMBL document CHEMBL1134845, “Syntheses and biological activities of a novel group of steroidal derived inhibitors for human Cdc25A protein phosphatase” (J Med Chem, 2001).

How the values were obtained:
A549 = assay: Growth inhibitory activity was determined against A549/ATCC cancer cell line of non-small cell lung cancer; format: functional, Homo sapiens; conditions: Homo sapiens, A549
Procedure, shortened: (§1)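 NCI 60 human tumour cell line screen run at the National Cancer Institute. Cell growth and viability read with the protein stain sulforhodamine B, which binds basic amino acids of cells left attached after washing. […] MG MID is the mean GI50 calculated over all panels.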

UO-31 [1] = assay: Growth inhibitory activity was determined against UO-31 cancer cell line of Renal cancer; format: functional; conditions: Homo sapiens; procedure, shortened: as §1
LOX IMVI = assay: Growth inhibitory activity was determined against LOX IMVI cancer cell line of melanoma; format: functional, Homo sapiens; conditions: Homo sapiens, LOX IMVI; procedure, shortened: as §1
U-251 = assay: Growth inhibitory activity was determined against U-251 cancer cell line of CNS cancer; format: functional; conditions: Homo sapiens; procedure, shortened: as §1
PC-3 = assay: Growth inhibitory activity was determined against PC-3 cancer cell line of Prostate cancer; format: functional; conditions: Homo sapiens; procedure, shortened: as §1
SK-MEL-5 = assay: Growth inhibitory activity was determined against SK-MEL-5 cancer cell line of melanoma; format: functional, Homo sapiens; conditions: Homo sapiens, SK-MEL-5; procedure, shortened: as §1
COLO 205 = assay: Growth inhibitory activity was determined against COLO 205 cancer cell line colon cancer; format: functional, Homo sapiens; conditions: Homo sapiens, COLO 205; procedure, shortened: as §1
786-0 [2] = assay: Growth inhibitory activity was determined against 786-0 cancer cell line of Renal cancer; format: functional; conditions: Homo sapiens; procedure, shortened: as §1
SN12C [3] = assay: Growth inhibitory activity was determined against SN12C cancer cell line of Renal cancer; format: functional; conditions: Homo sapiens; procedure, shortened: as §1
OVCAR-3 [4] = assay: Growth inhibitory activity was determined against OVCAR-3 cancer cell line of Ovarian cancer; format: functional; conditions: Homo sapiens; procedure, shortened: as §1
BT-549 (Homo sapiens) = assay: Growth inhibitory activity was determined against BT-549 cancer cell line of Breast cancer; conditions: Homo sapiens, BT-549
SF-539 = assay: Growth inhibitory activity was determined against SF-539 cancer cell line of CNS cancer; format: functional; conditions: Homo sapiens; procedure, shortened: as §1
SF-268 = assay: Growth inhibitory activity was determined against SF-268 cancer cell line of CNS cancer; format: functional; conditions: Homo sapiens; procedure, shortened: as §1
OVCAR-8 [5] = assay: Growth inhibitory activity was determined against OVCAR-8 cancer cell line of Ovarian cancer; format: functional; conditions: Homo sapiens; procedure, shortened: as §1
NCI-H522 = assay: Growth inhibitory activity was determined against NCI-H522 cancer cell line of non-small cell lung cancer; format: functional; conditions: Homo sapiens; procedure, shortened: as §1
T47D = assay: Growth inhibitory activity was determined against T-47D cancer cell line of Breast cancer; format: functional, Homo sapiens; conditions: Homo sapiens, T47D; procedure, shortened: as §1
HCC 2998 = assay: Growth inhibitory activity was determined against HCC2998 cancer cell line colon cancer; format: functional, Homo sapiens; conditions: Homo sapiens, HCC 2998; procedure, shortened: as §1
HT-29 [6] = assay: Inhibition of colon cancer in HT-29 cancer cell lines; format: functional; conditions: Homo sapiens
Procedure, shortened: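 Soft agar clonogenic assay of anchorage-independent growth, using HT-29 colon and A549 lung adenocarcinoma cells. The value is the compound concentration that cut colony number to 50% of control.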

NCI-H23 = assay: Growth inhibitory activity was determined against NCI-H23 cancer cell line of non-small cell lung cancer; format: functional, Homo sapiens; conditions: Homo sapiens, NCI-H23; procedure, shortened: as §1
786-0 [7] = assay: Growth inhibitory activity was determined against 786-0 cancer cell line of renal cancer; format: functional; conditions: Homo sapiens; procedure, shortened: as §1
OVCAR-3 [8] = assay: Growth inhibitory activity was determined against OVCAR-3 cancer cell lines of Ovarian cancer; format: functional; conditions: Homo sapiens; procedure, shortened: as §1
OVCAR-8 [9] = assay: Growth inhibitory activity was determined against OVCAR-8 cancer cell lines of Ovarian cancer; format: functional; conditions: Homo sapiens; procedure, shortened: as §1
NCI/ADR-RES = assay: Growth inhibitory activity was determined against NCI/ADR-RES cancer cell line of Breast cancer; format: functional, Homo sapiens; conditions: Homo sapiens, NCI/ADR-RES; procedure, shortened: as §1
SN12C [10] = assay: Growth inhibitory activity was determined against SN12C cancer cell line of renal cancer; format: functional; conditions: Homo sapiens; procedure, shortened: as §1
HT-29 [11] = assay: Growth inhibitory activity was determined against HT-29 cancer cell line colon cancer; format: functional, Homo sapiens; conditions: Homo sapiens, HT-29; procedure, shortened: as §1
UO-31 [12] = assay: Growth inhibitory activity was determined against UO-31 cancer cell line of renal cancer; format: functional; conditions: Homo sapiens; procedure, shortened: as §1

CC(C)CCC[C@@H](C)[C@H]1CC[C@H]2[C@@H]3CC(=O)O[C@](C)(CCCCC#N)[C@H]3CC[C@]12C
GI50 (A549): 5.51 µM | GI50 (UO-31 [1]): 0.47 µM | GI50 (LOX IMVI): 5.35 µM | GI50 (U-251): 5.04 µM | GI50 (PC-3): 5.51 µM | GI50 (SK-MEL-5): 5.1 µM | GI50 (COLO 205): 4.75 µM | GI50 (786-0 [2]): 4.3 µM | GI50 (SN12C [3]): 4.38 µM | GI50 (OVCAR-3 [4]): 4.73 µM | GI50 (BT-549 (Homo sapiens)): 5.89 µM | GI50 (SF-539): 5.17 µM | GI50 (SF-268): > 25 µM | GI50 (OVCAR-8 [5]): 5.19 µM | GI50 (NCI-H522): > 25 µM | GI50 (T47D): 4.92 µM | GI50 (HCC 2998): 4.71 µM | GI50 (HT-29 [6]): 4.05 µM | GI50 (NCI-H23): 5.63 µM

CC(C)CCCC(C)[C@H]1CC[C@H]2[C@H](CC(=O)O)[C@@H]([C@@]3(C)CC[C@@H](CC#N)O3)CC[C@]12C (some centres undefined)
GI50 (786-0 [7]): 9.23 µM | GI50 (A549): 8.25 µM | GI50 (LOX IMVI): 6.23 µM | GI50 (OVCAR-3 [8]): 5.66 µM | GI50 (U-251): 6.01 µM | GI50 (OVCAR-8 [9]): 4.76 µM | GI50 (PC-3): 7.77 µM | GI50 (SK-MEL-5): 10.8 µM | GI50 (COLO 205): 5.26 µM | GI50 (NCI/ADR-RES): 5.44 µM | GI50 (BT-549 (Homo sapiens)): 5.05 µM | GI50 (SN12C [10]): 5.4 µM | GI50 (SF-539): 19.5 µM | GI50 (SF-268): 2.86 µM | GI50 (HT-29 [11]): 5.52 µM | GI50 (NCI-H522): 0.94 µM | GI50 (T47D): 8.41 µM | GI50 (HCC 2998): 5.1 µM | GI50 (UO-31 [12]): 15.3 µM | GI50 (NCI-H23): 5.75 µM
